{"source": "paper PMC13103313", "about": "(Nature Communications, 2026)", "key": {"[1]": {"target": "NaV1.5 channels (Homo sapiens, UniProt Q14524)", "assay": "Whole-cell patch-clamp recording of NaV1.5 currents in HEK293T cells", "assay_type": "cell-based", "conditions": "HEK-293T, read-out: inhibition rate, NaV1.5 WT, 100 μM"}, "[2]": {"target": "NaV1.5 F1760A (Homo sapiens, UniProt Q14524, F1760A)", "sequence (Q14524 whole entry F1760A)": "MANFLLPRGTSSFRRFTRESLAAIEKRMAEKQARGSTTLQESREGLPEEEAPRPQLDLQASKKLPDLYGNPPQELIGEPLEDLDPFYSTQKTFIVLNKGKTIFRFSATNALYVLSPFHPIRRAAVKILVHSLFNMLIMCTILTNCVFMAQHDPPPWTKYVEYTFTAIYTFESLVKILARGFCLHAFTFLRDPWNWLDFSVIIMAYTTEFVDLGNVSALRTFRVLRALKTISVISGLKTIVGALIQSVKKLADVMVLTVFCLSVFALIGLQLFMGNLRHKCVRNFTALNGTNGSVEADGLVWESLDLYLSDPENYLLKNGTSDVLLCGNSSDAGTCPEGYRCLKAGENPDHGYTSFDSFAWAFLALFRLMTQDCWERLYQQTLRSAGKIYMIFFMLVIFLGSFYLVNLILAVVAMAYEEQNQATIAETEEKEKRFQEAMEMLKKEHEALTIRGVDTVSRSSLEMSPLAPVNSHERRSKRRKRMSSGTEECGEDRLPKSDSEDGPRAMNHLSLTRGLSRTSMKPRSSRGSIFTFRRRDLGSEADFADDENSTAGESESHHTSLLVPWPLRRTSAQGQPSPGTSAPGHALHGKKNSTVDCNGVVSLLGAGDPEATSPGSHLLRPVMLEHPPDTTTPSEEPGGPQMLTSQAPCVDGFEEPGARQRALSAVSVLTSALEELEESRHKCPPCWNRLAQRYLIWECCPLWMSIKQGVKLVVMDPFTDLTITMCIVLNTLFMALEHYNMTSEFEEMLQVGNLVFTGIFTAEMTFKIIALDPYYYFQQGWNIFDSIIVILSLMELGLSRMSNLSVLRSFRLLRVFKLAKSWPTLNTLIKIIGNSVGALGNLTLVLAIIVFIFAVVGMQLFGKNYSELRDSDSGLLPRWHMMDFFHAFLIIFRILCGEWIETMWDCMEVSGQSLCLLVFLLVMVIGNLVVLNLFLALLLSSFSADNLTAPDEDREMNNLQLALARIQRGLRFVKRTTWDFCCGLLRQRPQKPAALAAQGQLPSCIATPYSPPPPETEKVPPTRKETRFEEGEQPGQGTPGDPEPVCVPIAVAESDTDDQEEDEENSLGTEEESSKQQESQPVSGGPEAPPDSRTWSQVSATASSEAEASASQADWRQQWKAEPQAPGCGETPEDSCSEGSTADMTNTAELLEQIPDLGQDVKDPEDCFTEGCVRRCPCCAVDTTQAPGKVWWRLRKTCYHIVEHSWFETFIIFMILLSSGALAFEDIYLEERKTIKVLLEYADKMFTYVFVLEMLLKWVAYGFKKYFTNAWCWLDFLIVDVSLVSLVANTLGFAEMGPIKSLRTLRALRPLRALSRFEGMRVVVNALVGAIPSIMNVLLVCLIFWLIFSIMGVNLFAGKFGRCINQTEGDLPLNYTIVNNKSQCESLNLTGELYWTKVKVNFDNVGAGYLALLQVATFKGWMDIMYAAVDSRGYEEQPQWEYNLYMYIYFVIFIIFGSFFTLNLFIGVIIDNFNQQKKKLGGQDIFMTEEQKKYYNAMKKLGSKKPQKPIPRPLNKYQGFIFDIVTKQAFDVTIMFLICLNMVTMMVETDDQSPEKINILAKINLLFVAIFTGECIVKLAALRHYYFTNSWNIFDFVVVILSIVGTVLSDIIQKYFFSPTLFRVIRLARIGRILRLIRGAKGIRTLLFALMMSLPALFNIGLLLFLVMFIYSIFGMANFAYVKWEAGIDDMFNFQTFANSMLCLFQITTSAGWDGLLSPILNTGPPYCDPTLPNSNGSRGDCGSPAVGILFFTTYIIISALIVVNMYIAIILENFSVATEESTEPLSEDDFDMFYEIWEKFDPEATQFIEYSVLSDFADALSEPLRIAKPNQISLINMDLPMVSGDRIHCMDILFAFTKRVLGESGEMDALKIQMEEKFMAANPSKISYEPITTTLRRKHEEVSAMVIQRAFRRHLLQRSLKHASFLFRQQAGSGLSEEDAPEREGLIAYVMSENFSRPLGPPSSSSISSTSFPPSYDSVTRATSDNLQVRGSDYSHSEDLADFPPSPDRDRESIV", "assay": "Whole-cell patch-clamp of NaV1.5 F1760A mutant in HEK293T cells", "assay_type": "cell-based", "conditions": "HEK-293T, read-out: inhibition rate, NaV1.5 F1760A"}, "[3]": {"tested_on": "zebrafish larvae", "assay": "Heart rate recording in zebrafish larvae", "assay_type": "in vivo", "conditions": "10 μM"}, "[4]": {"tested_on": "Na+ current in primary ventricular myocytes", "assay": "Voltage-gated Na+ current in rat primary ventricular myocytes", "assay_type": "cell-based", "conditions": "10 µM; rat primary cardiomyocytes; 365 vs 480 nm", "procedure,_shortened": "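Ventricular myocytes from 1–2-day-old Sprague-Dawley rats, dissociated with 0.05% trypsin and 0.1% collagenase II, with fibroblasts removed by 2 h pre-plating. Cultured in DMEM with 10% FBS at 37 °C. Whole-cell voltage clamp followed the HEK293T Na+ protocol (hold −120 mV, 50 ms step to −20 mV).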"}, "[5]": {"target": "NaV1.5 V405A (Homo sapiens, UniProt Q14524, V405A)", "sequence (Q14524 whole entry V405A)": "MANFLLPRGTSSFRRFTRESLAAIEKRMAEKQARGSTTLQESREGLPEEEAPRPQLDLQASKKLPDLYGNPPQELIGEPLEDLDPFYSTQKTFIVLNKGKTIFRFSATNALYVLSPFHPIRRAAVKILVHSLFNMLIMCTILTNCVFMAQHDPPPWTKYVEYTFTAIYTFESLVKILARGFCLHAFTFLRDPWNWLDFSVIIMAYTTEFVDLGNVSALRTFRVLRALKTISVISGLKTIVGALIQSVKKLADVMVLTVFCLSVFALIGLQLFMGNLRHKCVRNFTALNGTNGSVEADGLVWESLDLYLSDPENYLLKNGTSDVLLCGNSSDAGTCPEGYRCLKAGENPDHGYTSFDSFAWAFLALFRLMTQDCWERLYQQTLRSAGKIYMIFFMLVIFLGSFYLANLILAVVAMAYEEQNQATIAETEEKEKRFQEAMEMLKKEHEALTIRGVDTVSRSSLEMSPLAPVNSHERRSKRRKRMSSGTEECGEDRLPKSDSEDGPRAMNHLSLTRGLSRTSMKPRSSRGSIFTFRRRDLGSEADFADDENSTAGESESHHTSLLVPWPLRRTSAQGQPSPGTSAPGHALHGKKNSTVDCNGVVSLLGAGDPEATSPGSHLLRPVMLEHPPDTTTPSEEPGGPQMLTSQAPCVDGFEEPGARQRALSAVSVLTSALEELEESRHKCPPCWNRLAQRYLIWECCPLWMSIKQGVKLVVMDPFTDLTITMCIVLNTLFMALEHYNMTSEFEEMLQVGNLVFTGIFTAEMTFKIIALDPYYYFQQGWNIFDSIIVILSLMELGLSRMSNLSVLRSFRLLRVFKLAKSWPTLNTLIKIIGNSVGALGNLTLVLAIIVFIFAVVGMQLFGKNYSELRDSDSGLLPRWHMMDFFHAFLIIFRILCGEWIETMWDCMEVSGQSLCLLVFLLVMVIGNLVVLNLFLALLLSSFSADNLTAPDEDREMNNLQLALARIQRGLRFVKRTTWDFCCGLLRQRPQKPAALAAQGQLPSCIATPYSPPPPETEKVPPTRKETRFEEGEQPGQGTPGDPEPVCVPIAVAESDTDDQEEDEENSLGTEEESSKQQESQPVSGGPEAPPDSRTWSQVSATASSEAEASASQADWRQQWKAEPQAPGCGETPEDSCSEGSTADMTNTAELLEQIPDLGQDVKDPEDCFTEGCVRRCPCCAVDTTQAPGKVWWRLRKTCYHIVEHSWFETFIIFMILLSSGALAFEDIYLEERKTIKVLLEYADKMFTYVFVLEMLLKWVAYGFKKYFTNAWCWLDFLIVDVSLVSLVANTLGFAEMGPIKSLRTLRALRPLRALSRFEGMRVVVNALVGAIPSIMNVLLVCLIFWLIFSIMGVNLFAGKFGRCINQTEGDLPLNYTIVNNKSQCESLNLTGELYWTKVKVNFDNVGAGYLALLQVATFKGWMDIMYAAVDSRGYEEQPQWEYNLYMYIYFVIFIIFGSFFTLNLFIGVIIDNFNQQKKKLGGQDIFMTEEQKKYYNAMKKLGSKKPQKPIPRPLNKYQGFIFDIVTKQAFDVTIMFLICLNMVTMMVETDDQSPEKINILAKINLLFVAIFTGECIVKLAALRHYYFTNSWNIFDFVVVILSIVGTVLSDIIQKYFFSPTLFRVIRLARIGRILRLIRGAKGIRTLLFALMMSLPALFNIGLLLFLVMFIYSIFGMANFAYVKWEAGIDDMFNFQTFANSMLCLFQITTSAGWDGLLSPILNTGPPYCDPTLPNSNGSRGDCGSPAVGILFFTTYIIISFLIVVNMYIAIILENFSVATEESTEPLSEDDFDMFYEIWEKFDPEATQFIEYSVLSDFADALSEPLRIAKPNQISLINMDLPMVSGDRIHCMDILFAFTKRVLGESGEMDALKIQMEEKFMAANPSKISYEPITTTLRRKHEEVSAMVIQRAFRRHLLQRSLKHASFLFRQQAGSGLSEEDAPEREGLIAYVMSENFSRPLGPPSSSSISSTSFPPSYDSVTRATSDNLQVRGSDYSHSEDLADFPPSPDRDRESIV", "assay": "Whole-cell patch-clamp of NaV1.5 V405A mutant in HEK293T cells", "assay_type": "cell-based", "conditions": "HEK-293T, read-out: inhibition rate, NaV1.5 V405A"}, "[6]": {"tested_on": "zebrafish larvae", "assay": "ISO-induced tachycardia model in zebrafish larvae", "assay_type": "in vivo", "conditions": "100 μM; 10 μM ISO 100 min; zebrafish larvae 3–4 dpf"}}, "data": [{"compound": "C=C[C@H]1C[N@@]2CC[C@H]1C[C@@H]2[C@@H](O)c1ccnc2ccc(OC)cc12", "note": "[Quinidine, quinidine]", "values": [{"measurement": "inhibition at 100 µM", "setting": "[1]", "value": "77.6 ± 3.2", "unit": "%"}, {"measurement": "inhibition at 100 µM", "setting": "[2]", "value": "32.6 ± 1.8", "unit": "%"}, {"measurement": "heart rate normalized to control in dark", "setting": "[3]; soaking 1-[…] in the dark, zebrafish larvae 2 dpf", "value": "90.8 ± 1.4", "unit": "%"}, {"measurement": "heart rate normalized to control in dark", "setting": "[3]; 365 nm followed by 480 nm illumination, 5 min each", "value": "91.6 ± 1.3", "unit": "%"}, {"measurement": "heart rate normalized to control in dark", "setting": "[3]; after 365 nm illumination for 5 min", "value": "93.9 ± 0.9", "unit": "%"}, {"measurement": "photoswitching efficacy (optical control), Na+ current", "setting": "[4]", "value": "0.8 ± 0.8", "unit": "%"}, {"measurement": "inhibition at 100 µM", "setting": "[5]", "value": "51.2 ± 2.3", "unit": "%"}, {"measurement": "effect on heart rate in ISO-pretreated larvae", "setting": "[6]", "value": "markedly attenuate heart rate"}]}]}
